Data set [1] addresses Proto-oncogene tyrosine-protein kinase receptor Ret (Homo sapiens, UniProt P07949). Briefly: Inhibition of recombinant RET. Put shortly:
(§1)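 Purified recombinant kinases were tested under optimized conditions with peptide substrates. ATP was set at each kinase's Km. Phosphorylation was read out by microfluidic mobility shift, and IC50 values were determined.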

Data set [2] concerns the target Mitogen-activated protein kinase 1 (Homo sapiens, UniProt P28482). Briefly: Inhibition of recombinant ERK2. The method, boiled down:
(§2)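 Purified recombinant kinases under optimized conditions with peptide substrates. ATP was set at each kinase's Km. Phosphorylation was read by microfluidic mobility-shift separation of substrate and product; IC50 determined.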

The test system of data set [3] is Tumour. Briefly: Drug uptake in tumour of nude Rowett rat bearing human RT112 cells at 8.51 mg/kg, po administered as a single dose after 7 hrs by LC-MS/MS analysis. Type of data set: ADME, organism-based, Neoplasm, RT-112. The arrangement: dose 8.51 mg/kg, route oral. Conditions: in vivo. Put shortly: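 Nude Rowett rats bearing subcutaneous RT112 tumors (n = 4) received a single gavage of monophosphate salt at 4.25 or 8.51 mg/kg free base in acetate buffer pH 4.6/PEG300. Tumors were collected at intervals after dosing, frozen and homogenized in an equal volume of ice-cold PBS. Compound levels were measured by LC-MS/MS (LOQ 3 ng/mL).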

For data set [4], the system named is Tumour. Briefly: Dose normalized AUC in tumor of RT112/luc1 cells implanted athymic nude mouse at 20 mg/kg, po by LC/MS/MS analysis. Format: ADME, organism-based, Neoplasm. The arrangement: dose 20 mg/kg, route oral. Conditions: in vivo. Put shortly: (§3)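 Female athymic nude mice carried subcutaneous RT112/luc1 tumors (5×10^6 cells, 50% Matrigel; about 300–400 mm3). Dosing was either 5 mg/kg iv by tail vein in NMP/PEG200 (1:9) or 20 mg/kg oral suspension in PEG300/D5W (2:1). Groups of mice (n = 4) were sacrificed at 0.083–24 h. Plasma and tumor levels were measured by LC-MS/MS (LOQ 5 ng/mL, 10 ng/g).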

The test system of a further data set is BaF3. Briefly: Antiproliferative activity against mouse BAF3 cell line transformed with TEL-FGFR3 construct after 48 hrs by luciferase bioluminescent assay. Format: functional, cell-based. Conditions: BaF3, 48 h. The method, boiled down:
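IL-3-independent BaF3 or BaF3 Tel-TK cells were grown in RPMI-1640 with 10% FBS and seeded at 4250 cells/well in 384-well plates. Compound serially diluted in DMSO was pin-transferred, followed by 48 h at 37 °C, 5% CO2. Viability was read by Bright-Glo luciferase luminescence.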

In data set [5] the target is Tyrosine-protein kinase JAK1 (Homo sapiens, UniProt P23458). Briefly: Inhibition of recombinant JAK1. Put shortly:
as §2

Data set [6] in a line: Tmax in tumor of RT112/luc1 cells implanted athymic nude mouse at 5 mg/kg, iv by LC/MS/MS analysis. Type of data set: ADME, organism-based, Neoplasm. More on the design: dose 5 mg/kg, route intravenous. Put shortly:
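Female athymic nude mice carrying subcutaneous RT112/luc1 tumors (ca. 300–400 mm3). Dosing was 5 mg/kg iv by tail vein in NMP/PEG200 (1:9) or 20 mg/kg by oral gavage as a suspension in PEG300/D5W (2:1). Groups (n = 4) were sacrificed from 0.083 to 24 h. Plasma and tumor were measured by LC-MS/MS (LOQ 5 ng/mL, 10 ng/g). Noncompartmental analysis used the linear trapezoidal AUC; F was calculated from dose-normalized AUC.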

In data set [7] the target is Receptor tyrosine-protein kinase erbB-2 (Homo sapiens, UniProt P04626). Briefly: Inhibition of recombinant ERBB2. The method, boiled down: as §2
Data set [8] deals with Serine/threonine-protein kinase pim-2 (Homo sapiens, UniProt Q9P1W9). Briefly: Inhibition of recombinant PIM2. Put shortly: as §2
Data set [9] deals with Tyrosine-protein kinase ZAP-70 (Homo sapiens, UniProt P43403). Briefly: Inhibition of recombinant ZAP70. The method, boiled down:
as §1

The target in data set [10] is Tyrosine-protein kinase Lyn (Homo sapiens, UniProt P07948). Briefly: Inhibition of recombinant LYN kinase. Put shortly:
(§4)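 Purified recombinant kinases under optimized conditions, with peptide substrates and ATP at each kinase's Km. Phosphorylation was read out by microfluidic mobility shift, and IC50 values were obtained.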

In data set [11] the test system is Rattus norvegicus. Briefly: Inhibition of FGFR autophosphorylation in RT112 tumor bearing nude rowett rat assessed as decrease in pFRS2 concentration at 4.25 to 8.51 mg/kg, po administered as a single dose after 24 hrs by Western blot analysis. Format: functional, organism-based. Put shortly: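 RT112 tumor-bearing nude Rowett rats (n = 4) received a single oral dose of monophosphate salt at 4.25 or 8.51 mg/kg free base. Tumors were collected at time points up to 24 h and lysed in Tris/Triton buffer with vanadate and protease inhibitors. Western blots were run for pFRS2(Tyr196) and pMAPK, with total FRS2, total MAPK or β-tubulin as loading controls.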
In general terms: A western blot detects proteins with antibodies after separation by electrophoresis.

Data set [12] has as its target Tyrosine-protein kinase Lck (Homo sapiens, UniProt P06239). Briefly: Inhibition of recombinant LCK kinase. Put shortly:
as §4

In data set [13] the target is Tyrosine-protein kinase Yes (Homo sapiens, UniProt P07947). Briefly: Inhibition of recombinant YES kinase. The method, boiled down:
as §2

Data set [14] has as its system Tumour. Briefly: Dose normalized AUC in tumor of RT112/luc1 cells implanted athymic nude mouse at 5 mg/kg, iv by LC/MS/MS analysis. Type of data set: ADME, organism-based, Neoplasm. Conditions: in vivo. The arrangement: dose 5 mg/kg, route intravenous. The method, boiled down:
as §3

A further data set addresses Ephrin type-A receptor 4 (Homo sapiens, UniProt P54764). Briefly: Inhibition of recombinant EPHA4. Put shortly:
as §2

A short description of data set [15]: Inhibition of BCR-ABL-mediated proliferation of mouse BAF3 cells transformed with TEL-Kinase construct. Format: cell-based.
The test system of a further data set is VM-CUB-1. Briefly: Antiproliferative activity against human VMCUB1 cells after 72 hrs. Type of data set: functional, cell-based. Conditions: VM-CUB-1, 72 h. Put shortly:
(§5)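 Bladder cancer lines from ATCC or DSMZ were seeded in 96-well plates (RT4, RT112 at 8500 cells/well; others at 5000 cells/well) in growth medium. Compound dilutions or DMSO were added 24 h later and incubated 72 h. Cells were fixed with glutaraldehyde, stained with 0.05% methylene blue and eluted with 3% HCl, then OD650 nm was read.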

Another data set concerns J82. Briefly: Antiproliferative activity against human J82 cells after 72 hrs. Conditions: J82, 72 h. Type of data set: functional, cell-based. The method, boiled down:
as §5

Data set [16] concerns Tumour. Briefly: Cmax in tumor of RT112/luc1 cells implanted athymic nude mouse at 20 mg/kg, po by LC/MS/MS analysis. Type of data set: ADME, organism-based, Neoplasm. More on the design: dose 20 mg/kg, route oral. The conditions noted are these: in vivo. Put shortly: as §3
Data set [17] concerns the target Mitogen-activated protein kinase 14 (Homo sapiens, UniProt Q16539). Briefly: Inhibition of recombinant p38alpha. Put shortly: as §2
Data set [18] has as its system Rattus norvegicus. Briefly: Dose normalized AUC in Wistar rat at 10 mg/kg, po by LC-MS/MS analysis. Type of data set: ADME, organism-based. The arrangement: dose 10 mg/kg, route oral. The conditions noted are these: in vivo. The method, boiled down: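 Female Wistar rats received either an iv femoral-vein dose of 5 mg/kg in NMP/PEG200 (1:9) or an oral dose of monophosphate salt at 10 mg/kg (free base) in acetate buffer pH 4.6/PEG300. Plasma was sampled by sublingual bleeding at 0.083–24 h (n = 4 staggered, or n = 3–4 serial). Plasma levels were measured by LC-MS/MS (LOQ 10 ng/mL).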

Data set [19] deals with MAP kinase-interacting serine/threonine-protein kinase 1 (Homo sapiens, UniProt Q9BUB5). Briefly: Inhibition of recombinant MNK1. Put shortly: as §2
Chain of MAP kinase-interacting serine/threonine-protein kinase 1 (Q9BUB5 whole entry): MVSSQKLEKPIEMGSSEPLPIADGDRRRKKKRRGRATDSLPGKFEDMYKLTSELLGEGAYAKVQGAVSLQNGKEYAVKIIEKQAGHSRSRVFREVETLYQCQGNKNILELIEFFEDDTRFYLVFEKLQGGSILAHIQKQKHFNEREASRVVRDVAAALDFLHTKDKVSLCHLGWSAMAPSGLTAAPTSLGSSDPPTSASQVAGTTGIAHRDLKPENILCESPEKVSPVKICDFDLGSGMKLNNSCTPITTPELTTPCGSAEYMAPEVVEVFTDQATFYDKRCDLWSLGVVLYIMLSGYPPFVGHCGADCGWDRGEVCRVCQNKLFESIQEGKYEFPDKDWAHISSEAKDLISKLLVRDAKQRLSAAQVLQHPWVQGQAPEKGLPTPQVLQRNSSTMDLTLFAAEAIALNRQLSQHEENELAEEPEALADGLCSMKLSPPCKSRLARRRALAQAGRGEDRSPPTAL
In data set [20] the test system is Rattus norvegicus. Briefly: Toxicity in nude Rowett rat xenografted with human RT112 cells assessed as weight loss at 15 mg/kg, po qd administered for 20 days. Format: organism-based, RT-112. More on the design: dose 15 mg/kg, route oral. The conditions noted are these: in vivo, 480 h. The method, boiled down: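 Female nude Rowett rats carried subcutaneous RT112 tumors (1 × 10^6 cells in Matrigel), starting at about 100 mm3. The monophosphate salt was gavaged daily for 20 days at 5, 10 or 15 mg/kg (free base) in acetate buffer pH 4.6/PEG300 (1:1), n = 8. Body weight and morbidity were monitored; ANOVA with Dunnett's test.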
(In general: A xenograft is tissue or cells of one species grown in another, often human tumour cells in immunodeficient mice.)

The source of these data is ChEMBL document CHEMBL1833940, “Discovery of 3-(2,6-dichloro-3,5-dimethoxy-phenyl)-1-{6-[4-(4-ethyl-piperazin-1-yl)-phenylamino]-pyrimidin-4-yl}-1-methyl-urea (NVP-BGJ398), a potent and selective inhibitor of the fibroblast growth factor receptor family of receptor tyrosine kinase” (J Med Chem, 2011).

Active and inactive are the calls of the source. No cut-off for these calls is given here. Bounds are passed on as bounds.

Chain of Ephrin type-A receptor 4 (P54764 whole entry): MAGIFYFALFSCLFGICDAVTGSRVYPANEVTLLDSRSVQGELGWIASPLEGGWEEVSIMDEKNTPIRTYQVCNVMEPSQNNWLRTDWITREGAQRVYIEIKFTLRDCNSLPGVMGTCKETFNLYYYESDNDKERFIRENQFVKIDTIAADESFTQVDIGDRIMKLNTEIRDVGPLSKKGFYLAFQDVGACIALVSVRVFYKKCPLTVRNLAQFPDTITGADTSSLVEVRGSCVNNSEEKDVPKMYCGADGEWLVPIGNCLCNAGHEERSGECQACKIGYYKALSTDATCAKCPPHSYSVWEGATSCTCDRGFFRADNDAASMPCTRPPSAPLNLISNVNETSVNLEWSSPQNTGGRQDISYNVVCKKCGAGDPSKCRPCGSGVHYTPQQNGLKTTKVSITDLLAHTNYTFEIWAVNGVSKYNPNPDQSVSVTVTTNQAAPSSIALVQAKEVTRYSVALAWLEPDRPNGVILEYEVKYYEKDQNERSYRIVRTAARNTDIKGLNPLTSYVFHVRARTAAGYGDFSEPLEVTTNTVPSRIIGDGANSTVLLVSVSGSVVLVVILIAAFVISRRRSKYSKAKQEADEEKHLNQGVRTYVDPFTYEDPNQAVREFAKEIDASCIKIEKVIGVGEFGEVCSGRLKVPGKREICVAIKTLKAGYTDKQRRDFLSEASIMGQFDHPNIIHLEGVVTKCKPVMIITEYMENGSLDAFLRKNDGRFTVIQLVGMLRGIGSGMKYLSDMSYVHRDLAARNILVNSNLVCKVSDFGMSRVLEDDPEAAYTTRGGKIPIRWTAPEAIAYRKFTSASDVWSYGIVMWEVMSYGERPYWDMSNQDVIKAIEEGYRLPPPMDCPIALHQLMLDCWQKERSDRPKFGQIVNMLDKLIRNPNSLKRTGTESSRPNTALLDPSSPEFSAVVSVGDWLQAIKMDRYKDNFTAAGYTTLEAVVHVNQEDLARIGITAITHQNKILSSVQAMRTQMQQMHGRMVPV
Chain of Proto-oncogene tyrosine-protein kinase receptor Ret (P07949 whole entry): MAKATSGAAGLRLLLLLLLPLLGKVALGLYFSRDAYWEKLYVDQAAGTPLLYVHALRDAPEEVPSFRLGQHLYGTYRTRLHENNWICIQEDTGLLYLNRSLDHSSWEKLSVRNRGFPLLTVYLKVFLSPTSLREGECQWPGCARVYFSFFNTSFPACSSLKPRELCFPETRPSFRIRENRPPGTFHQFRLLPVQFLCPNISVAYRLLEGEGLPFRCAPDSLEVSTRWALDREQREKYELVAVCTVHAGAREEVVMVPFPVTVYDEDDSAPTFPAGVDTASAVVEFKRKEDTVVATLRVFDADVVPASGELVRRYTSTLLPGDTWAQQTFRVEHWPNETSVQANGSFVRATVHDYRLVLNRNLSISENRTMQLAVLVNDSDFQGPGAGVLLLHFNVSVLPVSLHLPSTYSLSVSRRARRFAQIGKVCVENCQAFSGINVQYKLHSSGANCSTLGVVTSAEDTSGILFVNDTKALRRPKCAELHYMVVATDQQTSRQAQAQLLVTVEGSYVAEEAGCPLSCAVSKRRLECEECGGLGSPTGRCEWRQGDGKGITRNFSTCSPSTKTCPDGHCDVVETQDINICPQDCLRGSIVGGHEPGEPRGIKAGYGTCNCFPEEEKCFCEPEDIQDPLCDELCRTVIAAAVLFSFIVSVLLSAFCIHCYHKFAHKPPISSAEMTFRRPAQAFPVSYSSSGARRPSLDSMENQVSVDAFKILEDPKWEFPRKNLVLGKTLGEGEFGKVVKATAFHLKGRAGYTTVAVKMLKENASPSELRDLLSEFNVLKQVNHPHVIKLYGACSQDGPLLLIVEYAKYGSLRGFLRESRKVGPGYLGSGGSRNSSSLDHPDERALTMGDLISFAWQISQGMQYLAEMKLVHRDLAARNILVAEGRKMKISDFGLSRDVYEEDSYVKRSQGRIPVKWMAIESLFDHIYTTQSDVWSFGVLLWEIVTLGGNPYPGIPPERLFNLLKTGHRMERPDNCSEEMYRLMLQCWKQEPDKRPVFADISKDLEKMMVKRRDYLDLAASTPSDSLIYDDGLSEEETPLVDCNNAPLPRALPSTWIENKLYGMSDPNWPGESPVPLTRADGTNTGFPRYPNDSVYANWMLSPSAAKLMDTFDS
Chain of Mitogen-activated protein kinase 1 (P28482 whole entry): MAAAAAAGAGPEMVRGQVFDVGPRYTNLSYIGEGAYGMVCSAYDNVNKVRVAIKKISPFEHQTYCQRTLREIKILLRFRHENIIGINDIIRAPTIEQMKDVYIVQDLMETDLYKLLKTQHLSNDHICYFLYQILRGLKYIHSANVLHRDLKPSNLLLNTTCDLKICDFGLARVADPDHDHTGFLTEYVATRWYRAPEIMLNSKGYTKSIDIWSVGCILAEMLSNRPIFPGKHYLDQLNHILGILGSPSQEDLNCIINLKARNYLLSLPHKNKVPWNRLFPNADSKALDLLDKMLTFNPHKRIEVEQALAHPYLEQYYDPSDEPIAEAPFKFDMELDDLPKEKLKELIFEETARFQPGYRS
Chain of Tyrosine-protein kinase Lyn (P07948 whole entry): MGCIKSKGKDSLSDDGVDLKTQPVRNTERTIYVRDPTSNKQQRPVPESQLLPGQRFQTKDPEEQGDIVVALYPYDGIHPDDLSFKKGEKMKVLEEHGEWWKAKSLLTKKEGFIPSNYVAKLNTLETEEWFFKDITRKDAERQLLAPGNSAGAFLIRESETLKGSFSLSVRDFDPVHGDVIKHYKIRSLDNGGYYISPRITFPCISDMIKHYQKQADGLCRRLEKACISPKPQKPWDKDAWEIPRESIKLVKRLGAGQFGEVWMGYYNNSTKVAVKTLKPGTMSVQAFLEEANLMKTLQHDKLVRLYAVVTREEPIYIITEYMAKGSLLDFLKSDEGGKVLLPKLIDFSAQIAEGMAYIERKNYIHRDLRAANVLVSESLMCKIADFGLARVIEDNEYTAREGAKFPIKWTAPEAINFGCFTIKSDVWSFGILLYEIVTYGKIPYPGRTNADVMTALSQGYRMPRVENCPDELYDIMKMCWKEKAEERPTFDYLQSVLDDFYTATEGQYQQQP
Chain of Tyrosine-protein kinase ZAP-70 (P43403 whole entry): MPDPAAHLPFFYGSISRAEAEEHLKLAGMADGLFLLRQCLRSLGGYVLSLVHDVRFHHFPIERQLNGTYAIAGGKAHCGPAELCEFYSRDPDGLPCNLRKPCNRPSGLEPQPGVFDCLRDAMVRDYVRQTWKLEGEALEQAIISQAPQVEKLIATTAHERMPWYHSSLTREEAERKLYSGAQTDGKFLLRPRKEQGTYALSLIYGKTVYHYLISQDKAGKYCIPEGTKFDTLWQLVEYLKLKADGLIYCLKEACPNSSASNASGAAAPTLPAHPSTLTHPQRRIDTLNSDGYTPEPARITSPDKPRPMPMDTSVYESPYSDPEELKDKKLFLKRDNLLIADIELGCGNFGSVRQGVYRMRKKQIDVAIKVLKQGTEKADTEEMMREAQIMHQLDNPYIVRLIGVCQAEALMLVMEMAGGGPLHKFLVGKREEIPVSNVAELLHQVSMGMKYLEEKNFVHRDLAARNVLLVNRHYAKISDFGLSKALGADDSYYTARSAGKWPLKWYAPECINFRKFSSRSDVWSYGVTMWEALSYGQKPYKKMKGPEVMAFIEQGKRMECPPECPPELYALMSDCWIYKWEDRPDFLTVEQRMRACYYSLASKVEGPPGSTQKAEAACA
Chain of Tyrosine-protein kinase Yes (P07947 whole entry): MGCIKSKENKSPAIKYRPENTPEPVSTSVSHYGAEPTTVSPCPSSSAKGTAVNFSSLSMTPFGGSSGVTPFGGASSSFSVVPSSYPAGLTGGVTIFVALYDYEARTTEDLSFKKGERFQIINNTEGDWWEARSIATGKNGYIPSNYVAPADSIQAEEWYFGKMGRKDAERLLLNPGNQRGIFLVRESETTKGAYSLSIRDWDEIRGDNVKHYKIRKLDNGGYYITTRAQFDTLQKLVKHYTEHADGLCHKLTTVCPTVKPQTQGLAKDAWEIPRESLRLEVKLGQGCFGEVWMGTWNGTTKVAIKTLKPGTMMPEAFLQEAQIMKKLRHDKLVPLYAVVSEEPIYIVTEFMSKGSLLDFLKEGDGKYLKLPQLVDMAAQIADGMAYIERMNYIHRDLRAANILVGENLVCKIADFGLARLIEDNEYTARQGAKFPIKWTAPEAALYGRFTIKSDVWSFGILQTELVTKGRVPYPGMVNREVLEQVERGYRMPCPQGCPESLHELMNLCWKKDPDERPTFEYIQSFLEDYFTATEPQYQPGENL
Chain of Mitogen-activated protein kinase 14 (Q16539 whole entry): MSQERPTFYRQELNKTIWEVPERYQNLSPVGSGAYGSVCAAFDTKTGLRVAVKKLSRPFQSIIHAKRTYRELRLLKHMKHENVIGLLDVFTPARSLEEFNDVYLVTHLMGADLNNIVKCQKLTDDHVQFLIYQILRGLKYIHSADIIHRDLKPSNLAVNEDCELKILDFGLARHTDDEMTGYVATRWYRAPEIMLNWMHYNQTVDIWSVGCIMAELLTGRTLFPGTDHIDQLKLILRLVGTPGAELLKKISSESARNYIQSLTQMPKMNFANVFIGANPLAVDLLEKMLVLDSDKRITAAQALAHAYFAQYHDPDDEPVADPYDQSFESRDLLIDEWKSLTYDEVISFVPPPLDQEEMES

As for `CCN1CCN(c2ccc(Nc3cc(N(C)C(=O)Nc4c(Cl)c(OC)cc(OC)c4Cl)ncn3)cc2)CC1.O=P(O)(O)O` [INFIGRATINIB PHOSPHATE], the half-maximal inhibitory concentration (IC50) was above 10 µM in data set [1]; above 10 µM in data set [2]; 0.002 µM with BaF3; above 10 µM in [5]; above 10 µM in data set [7]; above 10 µM in data set [8]. The half-inhibitory concentration (IC50) in [9] is above 10 µM; in data set [10], 0.3 µM; in data set [12], 2.5 µM; in [13] it was 1.1 µM; on Ephrin type-A receptor 4 it was above 10 µM; in data set [15], 2.19 µM. The IC50 is above 3 µM in the data set with VM-CUB-1, above 3 µM in the data set with J82, above 10 µM in data set [17] and above 10 µM in data set [19]. This molecule also yielded a Drug uptake in the data set on Tumour [3] of 1.52 nmol/g. In addition, the AUC/dose with Tumour [4] is 1.85 nmol·h/g; in the data set with Tumour [14], 4.8 nmol·h/g; in the data set with Rattus norvegicus [18] it was 0.25 µM·h. Moreover, the time of peak concentration (Tmax) in [6] was determined as 2 h. The inhibition entry with Rattus norvegicus [11] was “inactive”. In the data set with Tumour [16], this molecule displayed a Cmax of 1.63 nmol/g. Moreover, the Activity in the data set with Rattus norvegicus [20] was 9%.

The IC50 is the concentration needed to halve the response being measured. A word on the Tmax: it is the time at which the peak concentration occurs.
